# TRPC4 act – opens the mouse TRPC4 cation channel | B-score at 10 µM | HEK293 TRPC4beta/mu-opioid, Fluo4 calcium fluorescence; stronger effect = higher value | 310,000 tested, 0.49% active | AID 2237;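 active = B-score above 5 SD of library B-scores, and initial fluorescence ratio not above library mean plus 5 SD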;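 note: positive B-score marks a calcium rise read as TRPC4 activation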
#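 Incubation: 45 min room-temperature Fluo4 loading, 110 s read / System: HEK293 cells stably co-expressing mouse TRPC4beta and mu-opioid receptor / Signal: Fluo4 fluorescence, kinetic / Control set: buffer (low) and maximal DAMGO (high) / Measure: integrated baseline-normalised fluorescence ratio, converted to per-well B score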
# TRPC4 potent – TRPC4 (mouse) allosteric potentiation | HEK293 TRPC4beta/mu-opioid, DAMGO EC20, Fluo-4 Ca2+ flux; stronger effect = higher value | B-score at 10 µM | 310,000 tested, 0.42% active | AID 2227;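 active = B-score of calcium response area above 5 SD of library B-scores, with initial fluorescence ratio within 5 SD of library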;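 note: B-score of integrated fluorescence ratio over time as area under calcium response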
# TRPC6 activator – activators of mouse TRPC6 channel; HEK293-TRPC6 membrane potential dye fluorescence; stronger effect = higher value; AID 2550; 310,000 tested, 0.13% active; B-score at 10 µM; Q61143;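 active = B-score of the integrated fluorescence ratio above library mean plus 3 SD, and starting fluorescence ratio within library mean plus 5 SD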;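 note: higher score means more depolarization so channel activation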
# TRPC4 inh – inhibitors of mouse TRPC4 channel; HEK293 TRPC4beta/mu-opioid, DAMGO-evoked Fluo4 calcium flux; stronger effect = lower value; B-score at 10 µM; 300,000 tested, 0.39% active;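 active = B-score over 3 SD under the library average, no early fluorescence shift, positive overall ratio signal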
#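 Test system – stable TRPC4beta/mu-opioid receptor HEK293 cells · Probe or stimulus – DAMGO, a submaximal dose followed by a maximal one · Dosing – one concentration per compound · Signal – Fluo4 calcium fluorescence by kinetic imaging, 5 s 1 Hz baseline · Evaluation – per-well B score of integrated baseline-normalized Fluo4 ratio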
# TRPC6 inhibitor – inhibitors of mouse TRPC6 channel; AID 2553; HEK293-TRPC6, membrane potential dye, ACh-evoked depolarization; stronger effect = lower value; Q61143; B-score at 10 µM; 310,000 tested, 1.1% active;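 active = B-score under library mean minus 3 SD, initial fluorescence not abnormally high, positive integrated signal ratio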;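 note: B-score derived from integrated fluorescence ratio over the kinetic read; more negative B-score means stronger inhibition of depolarization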
# TRPC4 sel inh 2 – second selectivity test of TRPC6 inhibitors: effect on mouse TRPC4; inhibition, % at 10 µM; 920 tested, 42% active; shares compounds with TRPC6 inhibitor; HEK293 TRPC4/MOR, membrane potential dye fluorescence; channel activated by saturating DAMGO dose;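 active = compounds whose fluorescence signal differed from control wells by over 3 SD, either direction, in both duplicate plates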
# TRPC4 spec – mouse TRPC4 off-target activity of TRPC6 inhibitors; shares compounds with TRPC6 inhibitor; HEK293 TRPC4/mu-opioid, membrane potential fluorescence; activity change, negative = inhibition, % at 10 µM; 920 tested, 61% active; AID 2777;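 active = rise or fall in signal beyond 3 SD of buffer-only wells in both replicate plates, either sign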;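 note: integrated kinetic ratio of fluorescence range over baseline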
# HEK293 MPD ctr 2-1 – second check of TRPC6 inhibitor effects in parental HEK293 cells; parental HEK293 membrane potential dye fluorescence; maximal acetylcholine challenge after compound addition; 920 tested, 31% active; shares compounds with TRPC6 inhibitor; AID 2779; signal change vs control, % at 10 µM;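 active = membrane potential signal moving either way by over 3 SD of the maximum-effect control, in both duplicate plates, meaning non-specific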
# HEK293 MPD ctr-1 – parental HEK293 nonspecific activity of TRPC6 inhibitors. shares compounds with TRPC6 inhibitor. parental HEK293 membrane potential dye fluorescence. membrane potential signal change, % at 10 µM. 920 tested, 60% active. AID 2780;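 active = membrane potential signal shifting up or down by more than 3 SD of buffer-only wells, on both duplicate plates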
# HEK293 MPD ctr-2 – checks TRPC6 modulator effects in parental HEK293 cells | shares compounds with TRPC6 inhibitor | membrane potential dye fluorescence | membrane potential signal change, % at 10 µM | 2,400 tested, 51% active | AID 488924;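 active = membrane potential signal moves up or down beyond 5 SD from buffer-only wells, on both duplicate plates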
# HEK293 MPD ctr 2-2 – second counter-screen for TRPC6 modulators: effect in parental HEK293 cells; shares compounds with TRPC6 inhibitor; membrane potential dye fluorescence; after compound, maximal acetylcholine stimulation; inhibition, % at 10 µM; 2,400 tested, 14% active;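 active = membrane potential signal drops by more than 5 SD from the mean control signal, in both duplicate plates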;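 note: plate controls were acetylcholine ECmax control wells for no effect and buffer only wells for full effect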
# TRPC4/MOR mod – selectivity of TRPC6 modulators against mouse TRPC4. percent change from control (negative = decrease, positive = increase), % at 10 µM. shares compounds with TRPC6 inhibitor. 2,400 tested, 69% active. HEK293 TRPC4/mu-opioid, membrane potential fluorescence;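 active = membrane potential signal moved up or down beyond 5 SD of buffer control wells, in both duplicate plates, actives on both sides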;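 note: plate controls were assay buffer wells for no effect and DAMGO maximal-effect wells for full effect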
# TRPC4 ctr inh 2 – mouse TRPC4 off-target activity of TRPC6 modulators, second screen; shares compounds with TRPC6 inhibitor; HEK293 TRPC4/mu-opioid, membrane potential dye fluorescence; stimulated with maximal-effect DAMGO; inhibition, % at 10 µM; 2,400 tested, 55% active;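 active = drop in membrane potential signal beyond 5 SD of the control wells in both duplicate plates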;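 note: TRPC4 counter screen for TRPC6 hits run under conditions tuned for TRPC6 not TRPC4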
# TRPC6 block conf – mouse TRPC6 inhibitor confirmation | shares compounds with TRPC6 inhibitor | HEK293-TRPC6, membrane potential dye, ACh-evoked depolarization | inhibition, % at 10 µM | 3,300 tested, 43% active | AID 488960;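 active = fluorescence ratio falls more than 5 SD below the full-stimulation control mean, in both duplicate runs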;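 note: integrated fluorescence ratio of peak minus minimum over baseline after agonist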
# TRPC6 act confirm – confirmation of mouse TRPC6 activators; 2,800 tested, 11% active; AID 488961; shares compounds with TRPC6 inhibitor; HEK293-TRPC6 membrane potential dye fluorescence, FDSS; activation, % at 10 µM;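 active = ratio signal rise beyond 5 SD above unstimulated control wells' mean, seen in both duplicate runs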;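 note: plate controls were buffer EC0 wells for no effect and acetylcholine ECmax response for full effect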
# Numbers without * were called inactive; i = inactive; x = not tested or not shown; + = active, no number. Hits are enriched below; roughly 2.3% of the tested compounds scored in any of these assays.
SMILES,TRPC4 act,TRPC4 potent,TRPC6 activator,TRPC4 inh,TRPC6 inhibitor,HEK293 MPD ctr-2,HEK293 MPD ctr 2-2,TRPC4/MOR mod,TRPC4 ctr inh 2,TRPC6 block conf,TRPC6 act confirm,others
CC1CCN(c2nc(/C=C/c3ccccc3)nc3ccccc23)CC1,i,i,i,i,-6.07*,i,i,-19.0%*,i,i,i,
O=C(/C(=C/c1ccc(Cl)cc1)c1nc2ccccc2[nH]1)c1cccs1,i,i,i,i,-6.82*,x,x,x,x,i,i,TRPC4 sel inh 2=i;TRPC4 spec=i;HEK293 MPD ctr 2-1=i;HEK293 MPD ctr-1=i
CCN(CC)CCCN(C(=O)c1ccco1)c1nc(-c2ccc(Cl)cc2)cs1,i,i,i,i,-7.45*,x,x,x,x,60.3%*,i,TRPC4 sel inh 2=26.5%*;TRPC4 spec=-12.8%*;HEK293 MPD ctr 2-1=i;HEK293 MPD ctr-1=-154.0%*
Nc1cccc2c1C(=O)N(CCOc1ccc(F)cc1)C2=O,i,i,i,i,i,x,x,x,x,x,x,
CC1CC(C)CN(C(=S)Nc2ccc(SC(F)F)cc2)C1 (centres undefined),i,i,i,i,i,x,x,x,x,x,x,
CN(NS(=O)(=O)c1ccc(Br)cc1)c1nc(C(F)(F)F)nc2ccccc12,i,i,i,i,-5.89*,i,i,18.0%*,37.0%*,45.5%*,x,
CCSc1ccc([C@@H]2[C@@H]3C(=O)N(CC)C(=O)[C@@H]3[C@]3(C(=O)OC)CCCN23)cc1,i,i,i,i,i,x,x,x,x,x,x,
Cc1ccc(S(=O)(=O)Nc2nc3ccccc3nc2NCC2CCCO2)c(C)c1 (centres undefined),i,i,14.2*,i,i,i,i,i,i,i,i,
COc1ccc(OCC(=O)OC2CCN(C)CC2)cc1,i,i,i,i,i,x,x,x,x,x,x,
Cc1cc(N2CCN(C)CC2)nc2ccc(NC(=S)NCCC(C)C)cc12,i,i,i,i,-6.22*,-110.5%*,i,-27.0%*,72.0%*,55.5%*,i,
Cc1nc(N2CCCCC2)sc1C(=O)c1cccc([N+](=O)[O-])c1,i,i,i,i,-5.79*,i,i,i,i,i,i,
CN(C)c1ccc(/C=N/Nc2nncc3ccccc23)cc1,i,i,i,i,i,x,x,x,x,x,x,
C#CC[N+]1(CC#Cc2ccccc2)CCCCC1,i,i,i,i,i,x,x,x,x,x,x,
CN(C)CCOC(C1CCCCC1)C1CCCCC1,i,i,i,i,-5.53*,229.5%*,i,52.5%*,50.5%*,39.0%*,x,
Brc1ccc(-c2nc3ncccn3c2NC2CCCCC2)o1,i,i,i,i,-5.03*,116.5%*,i,22.0%*,36.0%*,i,i,
Cc1ccc(S(=O)(=O)CCC(=O)Nc2nnc(-c3cccs3)o2)cc1,i,i,i,i,i,x,x,x,x,x,x,
FC(F)(F)c1ccc2c(c1)n(Cc1ccccc1)c1[n+]2CCCCC1,i,i,i,i,-5.12*,i,i,i,i,i,i,
CCC(C(=O)N1CCOCC1)n1c2ccccc2c2nc(=O)cc(C)n21 (centres undefined),i,i,i,i,i,x,x,x,x,x,x,
Cc1cc(-c2nnc(SCC(=O)Nc3ccccc3C(F)(F)F)o2)c(C)n1-c1ccccc1,i,i,i,i,i,x,x,x,x,x,x,
CCC(=O)Nc1cccc(-c2cnc3ccccc3n2)c1,i,i,i,i,-5.62*,i,i,i,i,i,i,
COC(=O)c1ccc(S(=O)(=O)N2CCCCCC2)n1C,i,i,i,i,-5.43*,i,i,7.5%*,i,i,i,
Cc1ccc(OCC(COCc2ccccc2)NC(C)C)cc1 (centres undefined),i,i,i,-6*,-9.34*,x,x,x,x,100.6%*,x,TRPC4 sel inh 2=41.5%*;TRPC4 spec=37.6%*;HEK293 MPD ctr 2-1=i;HEK293 MPD ctr-1=14.1%*
CCNc1oc(-c2cccc3ccccc23)nc1C#N,i,i,i,i,i,x,x,x,x,x,x,
Cc1ccc(C)c(Nc2ncnc(N)c2[N+](=O)[O-])c1,i,i,i,i,i,x,x,x,x,x,x,
Cn1c(CCN2CCCCC2)nc2cc([N+](=O)[O-])ccc21,i,i,i,i,-5.79*,-200.5%*,i,-32.0%*,38.0%*,i,i,
Cc1cccc(-c2nc(NCCCN3CCOCC3)c3ccccc3n2)c1,i,i,i,i,-9.56*,x,x,x,x,79.2%*,i,TRPC4 sel inh 2=38.5%*;TRPC4 spec=-21.2%*;HEK293 MPD ctr 2-1=i;HEK293 MPD ctr-1=-283.5%*
C[C@H](NC(=O)c1nc[nH]c1C(=O)N[C@@H](Cc1ccccc1)C(=O)OC(C)(C)C)C(=O)OCc1ccccc1,i,i,i,i,i,x,x,x,x,x,x,
